Data: ChEMBL document CHEMBL2163327, “Design, synthesis, and evaluation of potential prodrugs of DFMO for reductive activation” (Bioorg Med Chem Lett, 2012)
pIC50: −log10 of the molar value.

How the values were obtained:
[1] = system: Trypanosoma brucei; experiment: Antitrypanosomal activity against wild type Trypanosoma brucei bloodstream form assessed as growth inhibition after 3 days by Alamar blue assay; type: functional, organism-based; settings: 72 h
In short: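 Bloodstream-form T. brucei seeded at 1 × 10³ per mL in growth medium with a range of test compound concentrations; 3 days at 37 °C, then alamarBlue added and incubation continued 16 h before reading.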

[2] = system: Trypanosoma brucei; experiment: Activity of His-tagged Trypanosoma brucei nitroreductase assessed as oxidation of NADH
In short: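 Purified His-tagged T. brucei nitroreductase (TbNTR) incubated with test compound; NADH consumption followed as change in absorbance at 340 nm.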

[3] = system: Trypanosoma brucei; experiment: Antitrypanosomal activity against Trypanosoma brucei bloodstream form overexpressing nitroreductase assessed as growth inhibition after 3 days by Alamar blue assay; type: functional, organism-based; settings: 72 h
In short: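 Bloodstream-form T. brucei induced to express elevated nitroreductase, with non-induced parasites as controls. Parasites seeded at 1 × 10³ mL⁻¹ in growth medium with a range of test-compound concentrations and incubated 3 days at 37 °C. alamarBlue was then added for a further 16 h as the viability read-out.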

Row | pIC50 [1] | Activity [2] [nmol/min/mg] | SMILES | pIC50 [3]
1 | < 4.00 | 312 | O=C(NCCCC(NC(=O)OCc1ccc([N+](=O)[O-])cc1F)(C(=O)O)C(F)F)OCc1ccc([N+](=O)[O-])cc1F (configuration not stated) | 
2 | < 4.00 | 140 | O=C(NCCCC(NC(=O)OCc1ccc([N+](=O)[O-])cc1)(C(=O)O)C(F)F)OCc1ccc([N+](=O)[O-])cc1 (configuration not stated) | 
3 | < 4.00 | 33 | NC(CCCNC(=O)OCc1ccc([N+](=O)[O-])cc1)(C(=O)O)C(F)F (configuration not stated) | 
4 | < 4.00 | 227 | NCCCC(NC(=O)OCc1ccc([N+](=O)[O-])cc1F)(C(=O)O)C(F)F (configuration not stated) | 
5 | 5.08 | 21 | NCCCC(N)(C(=O)O)C(F)F (configuration not stated) [EFLORNITHINE] | 
6 | < 4.00 | 60 | NCCCC(N)(C(=O)OCc1ccc([N+](=O)[O-])cc1)C(F)F (configuration not stated) | 
7 | < 4.00 | 42 | NCCCC(NC(=O)OCc1ccc([N+](=O)[O-])cc1)(C(=O)O)C(F)F (configuration not stated) | 
8 | < 4.00 | 203 | NCCCC(N)(C(=O)OCc1ccc([N+](=O)[O-])cc1F)C(F)F (configuration not stated) | 

Row | SMILES | pIC50 [1] | Activity [2] [nmol/min/mg] | pIC50 [3]
9 | NC(CCCNC(=O)OCc1ccc([N+](=O)[O-])cc1F)(C(=O)O)C(F)F (configuration not stated) | 4.40 | 260 | 4.40
10 | CC1CS(=O)(=O)CCN1/N=C/c1ccc([N+](=O)[O-])o1 (configuration not stated) [NIFURTIMOX] | 5.74 | 423 | 6.59
